Measured values reported in ChEMBL document CHEMBL1921722, “In vitro and in vivo evaluation of select kahalalide F analogs with antitumor and antifungal activities” (Bioorg Med Chem, 2011).
Active and inactive are the calls of the source.

What was measured:
OVCAR-8 [1] = assay: Cytotoxicity against human OVCAR8 cells by sulforhodamine B assay; assay type: functional
Outline: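 NCI Developmental Therapeutics Program 60-cell-line human tumor panel, standard procedure. Single-concentration prescreen first; active compounds then tested at five concentrations. GI50 is the concentration reducing growth of treated cells to half that of untreated controls.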

NCI/ADR-RES = assay: Cytotoxicity against human NCI/ADR-RES cells by sulforhodamine B assay; assay type: functional; settings: for TGI: read-out: pTGI (converted)
Outline: (§1)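 NCI Developmental Therapeutics Program 60-cell-line human tumor panel screen, run at NCI. A single-concentration pre-screen was followed by a five-concentration dose-response in 10-fold steps. GI50 is the concentration that reduces growth of treated cells to half that of untreated control cells. TGI is the concentration that completely halts growth.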

SK-MEL-28 = assay: Cytotoxicity against human SK-MEL-28 cells assessed as cell growth at 8 nM by sulforhodamine B assay relative to control; assay type: functional; settings: read-out: Activity
U-251 [2] = assay: Cytotoxicity against human U251 cells assessed as cell growth at 8 nM by sulforhodamine B assay relative to control; assay type: functional; settings: read-out: Activity
NCI-H226 [3] = assay: Cytotoxicity against human NCI-H226 cells assessed as cell growth at 8 nM by sulforhodamine B assay relative to control; assay type: functional; settings: read-out: Activity
Staphylococcus aureus = assay: Antimicrobial activity against methicillin-resistant Staphylococcus aureus ATCC 43300 by CLSI method; assay type: functional, organism-based
[4] = Acute toxicity in ip dosed athymic nude mouse assessed as mortality after 24 days; assay type: organism-based; settings: in vivo
Outline: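 Female athymic nude mice, non-tumored; single IP injection, one mouse per dose level, 400, 200 and 100 mg/kg first, then 50, 25 and 12.5 mg/kg. Dose volume 0.1 ml/10 g body weight. Body weight and survival monitored; animals sacrificed on >20% weight loss or other significant toxicity.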

OVCAR-3 [5] = assay: Cytotoxicity against human OVCAR3 cells assessed as cell growth at 8 nM by sulforhodamine B assay relative to control; assay type: functional; settings: read-out: Activity
ACHN = assay: Cytotoxicity against human ACHN cells assessed as cell growth at 8 nM by sulforhodamine B assay relative to control; assay type: functional; settings: read-out: Activity
Outline: (§2)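 Run at NCI in the DTP 60-cell-line human tumor panel by standard procedure. Compounds were first screened at a single concentration, then tested at five tenfold-spaced concentrations. GI50 is the concentration reducing treated-cell growth to half that of untreated controls; TGI is the concentration completely halting growth.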

UO-31 = assay: Cytotoxicity against human UO31 cells assessed as cell growth at 8 nM by sulforhodamine B assay relative to control; assay type: functional; settings: read-out: Activity
MCF7 = assay: Cytotoxicity against human MCF7 cells assessed as cell growth at 8 nM by sulforhodamine B assay relative to control; assay type: functional; settings: read-out: Activity
K562 [6] = assay: Cytotoxicity against human K562 cells assessed as cell growth at 80 nM by sulforhodamine B assay relative to control; assay type: functional; settings: read-out: Activity
NCI-H522 [7] = assay: Cytotoxicity against human NCI-H522 cells assessed as cell growth at 80 nM by sulforhodamine B assay relative to control; assay type: functional; settings: read-out: Activity
SF-539 = assay: Cytotoxicity against human SF539 cells assessed as cell growth at 80 nM by sulforhodamine B assay relative to control; assay type: functional; settings: read-out: Activity
SK-MEL-5 [8] = assay: Cytotoxicity against human SK-MEL-5 cells assessed as cell growth at 80 nM by sulforhodamine B assay relative to control; assay type: functional; settings: read-out: Activity
MOLT-4 = assay: Cytotoxicity against human MOLT4 cells assessed as cell growth at 800 nM by sulforhodamine B assay relative to control; assay type: functional; settings: read-out: Activity
SR = assay: Cytotoxicity against human SR cells assessed as cell growth at 800 nM by sulforhodamine B assay relative to control; assay type: functional; settings: read-out: Activity
HT-29 = assay: Cytotoxicity against human HT-29 cells assessed as cell growth at 800 nM by sulforhodamine B assay relative to control; assay type: functional; settings: read-out: Activity
UACC-257 = assay: Cytotoxicity against human UACC257 cells assessed as cell growth at 800 nM by sulforhodamine B assay relative to control; assay type: functional; settings: read-out: Activity
OVCAR-8 [9] = assay: Cytotoxicity against human OVCAR8 cells assessed as cell growth at 800 nM by sulforhodamine B assay relative to control; assay type: functional; settings: read-out: Activity
SK-OV-3 = assay: Cytotoxicity against human SKOV3 cells assessed as cell growth at 800 nM by sulforhodamine B assay relative to control; assay type: functional; settings: read-out: Activity
786-0 = assay: Cytotoxicity against human 786-0 cells assessed as cell growth at 800 nM by sulforhodamine B assay relative to control; assay type: functional; settings: read-out: Activity; outline: as §2
A498 = assay: Cytotoxicity against human A498 cells assessed as cell growth at 800 nM by sulforhodamine B assay relative to control; assay type: functional; settings: read-out: Activity; outline: as §2
HOP-62 = assay: Cytotoxicity against human HOP62 cells assessed as cell growth at 8 uM by sulforhodamine B assay relative to control; assay type: functional; settings: read-out: Activity
NCI-H226 [10] = assay: Cytotoxicity against human NCI-H226 cells assessed as cell growth at 80 uM by sulforhodamine B assay relative to control; assay type: functional; settings: read-out: Activity
NCI-H23 = assay: Cytotoxicity against human NCI-H23 cells assessed as cell growth at 80 uM by sulforhodamine B assay relative to control; assay type: functional; settings: read-out: Activity
NCI-H522 [11] = assay: Cytotoxicity against human NCI-H522 cells assessed as cell growth at 80 uM by sulforhodamine B assay relative to control; assay type: functional; settings: read-out: Activity
HCT-116 = assay: Cytotoxicity against human HCT116 cells assessed as cell growth at 80 uM by sulforhodamine B assay relative to control; assay type: functional; settings: read-out: Activity
SNB-19 [12] = assay: Cytotoxicity against human SNB19 cells assessed as cell growth at 80 uM by sulforhodamine B assay relative to control; assay type: functional; settings: read-out: Activity
U-251 [13] = assay: Cytotoxicity against human U251 cells assessed as cell growth at 80 uM by sulforhodamine B assay relative to control; assay type: functional; settings: read-out: Activity
SK-MEL-5 [14] = assay: Cytotoxicity against human SK-MEL-5 cells assessed as cell growth at 80 uM by sulforhodamine B assay relative to control; assay type: functional; settings: read-out: Activity
OVCAR-3 [15] = assay: Cytotoxicity against human OVCAR3 cells assessed as cell growth at 80 uM by sulforhodamine B assay relative to control; assay type: functional; settings: read-out: Activity
SN12C = assay: Cytotoxicity against human SN12C cells assessed as cell growth at 80 uM by sulforhodamine B assay relative to control; assay type: functional; settings: read-out: Activity
K562 [16] = assay: Cytotoxicity against human K562 cells by sulforhodamine B assay; assay type: functional; settings: for CC50: read-out: pLC50 (the source's name) (converted); for TGI: read-out: pTGI (converted); outline: as §1
A549 = assay: Cytotoxicity against human A549 cells by sulforhodamine B assay; assay type: functional; outline: as §2
HCC 2998 = assay: Cytotoxicity against human HCC2998 cells by sulforhodamine B assay; assay type: functional
Outline: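 Run by the NCI Developmental Therapeutics Program on its 60-line human tumour cell panel using the standard procedure. Compounds went through a single-concentration prescreen first, and those active by NCI criteria went on to a five-concentration growth-inhibition test. GI50 is the concentration that cuts growth of treated cells to half that of untreated control cells.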

SNB-19 [17] = assay: Cytotoxicity against human SNB19 cells by sulforhodamine B assay; assay type: functional; settings: for TGI: read-out: pTGI (converted); outline: as §1

## C/C=C1\NC(=O)[C@H](Cc2ccccc2)NC(=O)[C@@H](C(C)C)NC(=O)[C@@H]([C@@H](C)CC)NC(=O)[C@H](NC(=O)[C@H](NC(=O)[C@H](CCCNCc2ccc(N3CCOCC3)cc2)NC(=O)[C@H]2CCCN2C(=O)[C@H](NC(=O)[C@@H](NC(=O)[C@@H](NC(=O)[C@H](NC(=O)CCCC(C)C)C(C)C)[C@@H](C)O)C(C)C)C(C)C)[C@@H](C)CC)[C@@H](C)OC(=O)[C@H](C(C)C)NC1=O
OVCAR-8 [1]
  GI50: 1700 nM
  LC50: > 75900 nM
NCI/ADR-RES
  GI50: 1410 nM
  LC50: 21400 nM
  TGI: 3470 nM
SK-MEL-28
  growth at 0.008 µM: 87%
U-251 [2]
  growth at 0.008 µM: 94%
NCI-H226 [3]
  growth at 0.008 µM: 94%
Staphylococcus aureus
  Activity: inactive
[4]
  MTD at 576 h: 12.5 mg/kg
OVCAR-3 [5]
  growth at 0.008 µM: 100%
ACHN
  growth at 0.008 µM: 100%
UO-31
  growth at 0.008 µM: 101%
MCF7
  growth at 0.008 µM: 102%
K562 [6]
  growth at 0.08 µM: 100%
NCI-H522 [7]
  growth at 0.08 µM: 99%
SF-539
  growth at 0.08 µM: 101%
SK-MEL-5 [8]
  growth at 0.08 µM: 101%
MOLT-4
  growth at 0.8 µM: 95%
SR
  growth at 0.8 µM: 103%
HT-29
  growth at 0.8 µM: 3%
UACC-257
  growth at 0.8 µM: 93%
OVCAR-8 [9]
  growth at 0.8 µM: 96%
SK-OV-3
  growth at 0.8 µM: -35%
786-0
  growth at 0.8 µM: 101%
A498
  growth at 0.8 µM: 100%
HOP-62
  growth at 8 µM: -70%
NCI-H226 [10]
  growth at 80 µM: -26%
NCI-H23
  growth at 80 µM: -85%
NCI-H522 [11]
  growth at 80 µM: -22%
HCT-116
  growth at 80 µM: -58%
SNB-19 [12]
  growth at 80 µM: -5%
U-251 [13]
  growth at 80 µM: -61%
SK-MEL-5 [14]
  growth at 80 µM: -56%
OVCAR-3 [15]
  growth at 80 µM: -50%
SN12C
  growth at 80 µM: -17%
K562 [16]
  GI50: 4790 nM
  CC50: > 75900 nM
  TGI: 22900 nM
A549; read-out: GI50
  GI50: 175 nM
A549; read-out: pGI50 (converted)
  GI50: 174 nM
HCC 2998
  LC50: 3310 nM
HCC 2998; read-out: GI50
  GI50: 250 nM
HCC 2998; read-out: TGI
  TGI: 877 nM
HCC 2998; read-out: pGI50 (converted)
  GI50: 251 nM
HCC 2998; read-out: pTGI (converted)
  TGI: 871 nM
SNB-19 [17]
  GI50: 1350 nM
  TGI: 2750 nM

## C/C=C1\NC(=O)[C@H](Cc2ccccc2)NC(=O)[C@@H](C(C)C)NC(=O)[C@@H]([C@@H](C)CC)NC(=O)[C@H](NC(=O)[C@H](NC(=O)[C@H](CCCNCc2ccc(F)c(C)c2)NC(=O)[C@H]2CCCN2C(=O)[C@H](NC(=O)[C@@H](NC(=O)[C@@H](NC(=O)[C@H](NC(=O)CCCC(C)C)C(C)C)[C@@H](C)O)C(C)C)C(C)C)[C@@H](C)CC)[C@@H](C)OC(=O)[C@H](C(C)C)NC1=O
OVCAR-8 [1]
  GI50: 1860 nM
  LC50: 75900 nM
NCI/ADR-RES
  GI50: 1320 nM
  LC50: 5250 nM
  TGI: 2630 nM
SK-MEL-28
  growth at 0.008 µM: 97%
U-251 [2]
  growth at 0.008 µM: 96%
NCI-H226 [3]
  growth at 0.008 µM: 101%
Staphylococcus aureus
  Activity: inactive
[4]
  MTD at 576 h: 12.5 mg/kg
OVCAR-3 [5]
  growth at 0.008 µM: 105%
ACHN
  growth at 0.008 µM: 100%
UO-31
  growth at 0.008 µM: 100%
MCF7
  growth at 0.008 µM: 95%
K562 [6]
  growth at 0.08 µM: 106%
NCI-H522 [7]
  growth at 0.08 µM: 101%
SF-539
  growth at 0.08 µM: 104%
SK-MEL-5 [8]
  growth at 0.08 µM: 99%
MOLT-4
  growth at 0.8 µM: 96%
SR
  growth at 0.8 µM: 98%
HT-29
  growth at 0.8 µM: -52%
UACC-257
  growth at 0.8 µM: 88%
OVCAR-8 [9]
  growth at 0.8 µM: 92%
SK-OV-3
  growth at 0.8 µM: -46%
786-0
  growth at 0.8 µM: 96%
A498
  growth at 0.8 µM: 96%
HOP-62
  growth at 8 µM: -93%
NCI-H226 [10]
  growth at 80 µM: -18%
NCI-H23
  growth at 80 µM: -82%
NCI-H522 [11]
  growth at 80 µM: -2%
HCT-116
  growth at 80 µM: -94%
SNB-19 [12]
  growth at 80 µM: -66%
U-251 [13]
  growth at 80 µM: -89%
SK-MEL-5 [14]
  growth at 80 µM: -100%
OVCAR-3 [15]
  growth at 80 µM: -90%
SN12C
  growth at 80 µM: -96%
K562 [16]
  GI50: 1820 nM
  CC50: > 75900 nM
  TGI: 3890 nM
A549; read-out: GI50
  GI50: 167 nM
A549; read-out: pGI50 (converted)
  GI50: 166 nM
HCC 2998
  LC50: 891 nM
HCC 2998; read-out: GI50
  GI50: 172 nM
HCC 2998; read-out: TGI
  TGI: 367 nM
HCC 2998; read-out: pGI50 (converted)
  GI50: 174 nM
HCC 2998; read-out: pTGI (converted)
  TGI: 363 nM
SNB-19 [17]
  GI50: 1290 nM
  LC50 (concentration killing 50% of cells): 4790 nM
  TGI: 2450 nM
